Test results: ChEMBL document CHEMBL5058577, “EUbOPEN Chemogenomics Library 2 (Multiplex)” (2022)

Test system: U2OS
Assay: Multiplex assay against U2OS
Type: toxicity, cell-based
Settings: human
In short: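 Live cells were stained at seeding with Hoechst33342, BioTracker Green Microtubule Cytoskeleton Dye, MitoTracker Red and Annexin V Alexa Fluor 680. Following compound addition, they were imaged on a CQ1 microscope at 37°C and 5% CO2 and gated by CellPathfinder machine learning into Hoechst high-intensity objects or normal cells, with normal cells split into healthy, pyknosed or fragmented nuclei and pyknosed cells into mitotic or apoptotic. Tubulin, mitochondrial-mass and membrane-permeability phenotypes are per cents of healthy-nucleus cells.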

[1] = 12 h, 1 µM, compound concentration 1 uM, replicate 1
[2] = 12 h, 1 µM, compound concentration 1 uM, replicate 2
[3] = 12 h, 10 µM, compound concentration 10 uM, replicate 1
[4] = 12 h, 10 µM, compound concentration 10 uM, replicate 2
[5] = 24 h, 1 µM, compound concentration 1 uM, replicate 1
[6] = 24 h, 1 µM, compound concentration 1 uM, replicate 2
[7] = 24 h, 10 µM, compound concentration 10 uM, replicate 1
[8] = 24 h, 10 µM, compound concentration 10 uM, replicate 2
[9] = 48 h, 1 µM, compound concentration 1 uM, replicate 1
[10] = 48 h, 1 µM, compound concentration 1 uM, replicate 2
[11] = 48 h, 10 µM, compound concentration 10 uM, replicate 1
[12] = 48 h, 10 µM, compound concentration 10 uM, replicate 2

Q: With COC(c1ccccc1)(c1ccccc1)[C@H](Oc1nc(C)cc(C)n1)C(=O)O [AMBRISENTAN] as the compound, how does the “Population Apoptotic (%)” value [1] read?
A: 95%

Q: What about the “Population Fragmented Nuclei (%)” value [1] of the same compound?
A: 26%

Q: And the “Population Healthy Nuclei (%)” value [1]?
A: 62%

Q: What about the “Population Hoechst High Intensity Objects (%)” value [1] of the same compound?
A: 2%

Q: And the “Population Membrane Permeable-Phenotype (%)” value [1]?
A: 3%

Q: And the “Population Mitochondria Different-Phenotype (%)” value [1]?
A: 0%

Q: And the “Population Mitotic Cells (%)” value [1]?
A: 4%

Q: What about the “Population Normal (%)” value [1] of the same compound?
A: 97%

Q: What about the “Population Pyknosed Nuclei (%)” value [1] of the same compound?
A: 10%

Q: What about the “Population Tubulin-Different-Phenotype (%)” value [1] of the same compound?
A: 1%

Q: And the “Total Cell Count” value [1]?
A: 209

Q: What about the “Population Apoptotic (%)” value [2] of the same compound?
A: 100%

Q: What about the “Population Fragmented Nuclei (%)” value [2] of the same compound?
A: 21%

Q: What about the “Population Healthy Nuclei (%)” value [2] of the same compound?
A: 72%

Q: And the “Population Membrane Permeable-Phenotype (%)” value [2]?
A: 8%

Q: And the “Population Mitochondria Different-Phenotype (%)” value [2]?
A: 3%

Q: What about the “Population Mitotic Cells (%)” value [2] of the same compound?
A: 0%

Q: And the “Population Pyknosed Nuclei (%)” value [2]?
A: 5%

Q: What about the “Total Cell Count” value [2] of the same compound?
A: 87

Q: What about the “Population Apoptotic (%)” value [3] of the same compound?
A: 61%

Q: And the “Population Fragmented Nuclei (%)” value [3]?
A: 28%

Q: What about the “Population Healthy Nuclei (%)” value [3] of the same compound?
A: 63%

Q: And the “Population Hoechst High Intensity Objects (%)” value [3]?
A: 2%

Q: And the “Population Membrane Permeable-Phenotype (%)” value [3]?
A: 4%

Q: And the “Population Mitochondria Different-Phenotype (%)” value [3]?
A: 2%

Q: What about the “Population Mitotic Cells (%)” value [3] of the same compound?
A: 38%

Q: What about the “Population Normal (%)” value [3] of the same compound?
A: 97%

Q: What about the “Population Pyknosed Nuclei (%)” value [3] of the same compound?
A: 7%

Q: What about the “Population Tubulin-Different-Phenotype (%)” value [3] of the same compound?
A: 1%

Q: And the “Total Cell Count” value [3]?
A: 232

Q: And the “Population Apoptotic (%)” value [4]?
A: 100%

Q: And the “Population Fragmented Nuclei (%)” value [4]?
A: 19%

Q: And the “Population Healthy Nuclei (%)” value [4]?
A: 72%

Q: What about the “Population Hoechst High Intensity Objects (%)” value [4] of the same compound?
A: 0%

Q: What about the “Population Mitochondria Different-Phenotype (%)” value [4] of the same compound?
A: 0%

Q: And the “Population Mitotic Cells (%)” value [4]?
A: 0%

Q: And the “Population Normal (%)” value [4]?
A: 99%

Q: And the “Population Tubulin-Different-Phenotype (%)” value [4]?
A: 0%

Q: What about the “Total Cell Count” value [4] of the same compound?
A: 104

Q: What about the “Population Apoptotic (%)” value [5] of the same compound?
A: 95%

Q: What about the “Population Fragmented Nuclei (%)” value [5] of the same compound?
A: 27%

Q: What about the “Population Healthy Nuclei (%)” value [5] of the same compound?
A: 63%

Q: And the “Population Hoechst High Intensity Objects (%)” value [5]?
A: 0%

Q: What about the “Population Membrane Permeable-Phenotype (%)” value [5] of the same compound?
A: 4%

Q: What about the “Population Mitochondria Different-Phenotype (%)” value [5] of the same compound?
A: 1%

Q: And the “Population Mitotic Cells (%)” value [5]?
A: 4%

Q: And the “Population Normal (%)” value [5]?
A: 99%

Q: And the “Population Pyknosed Nuclei (%)” value [5]?
A: 8%

Q: And the “Population Tubulin-Different-Phenotype (%)” value [5]?
A: 1%

Q: What about the “Total Cell Count” value [5] of the same compound?
A: 248

Q: And the “Population Apoptotic (%)” value [6]?
A: 100%

Q: And the “Population Fragmented Nuclei (%)” value [6]?
A: 23%

Q: What about the “Population Healthy Nuclei (%)” value [6] of the same compound?
A: 66%

Q: And the “Population Membrane Permeable-Phenotype (%)” value [6]?
A: 1%

Q: And the “Population Mitochondria Different-Phenotype (%)” value [6]?
A: 2%

Q: What about the “Population Mitotic Cells (%)” value [6] of the same compound?
A: 0%

Q: What about the “Population Pyknosed Nuclei (%)” value [6] of the same compound?
A: 10%

Q: And the “Total Cell Count” value [6]?
A: 111

Q: What about the “Population Apoptotic (%)” value [7] of the same compound?
A: 84%

Q: And the “Population Fragmented Nuclei (%)” value [7]?
A: 25%

Q: And the “Population Healthy Nuclei (%)” value [7]?
A: 65%

Q: What about the “Population Hoechst High Intensity Objects (%)” value [7] of the same compound?
A: 1%

Q: What about the “Population Membrane Permeable-Phenotype (%)” value [7] of the same compound?
A: 7%

Q: What about the “Population Mitochondria Different-Phenotype (%)” value [7] of the same compound?
A: 2%

Q: And the “Population Mitotic Cells (%)” value [7]?
A: 16%

Q: And the “Population Normal (%)” value [7]?
A: 98%

Q: What about the “Population Pyknosed Nuclei (%)” value [7] of the same compound?
A: 9%

Q: What about the “Population Tubulin-Different-Phenotype (%)” value [7] of the same compound?
A: 3%

Q: And the “Total Cell Count” value [7]?
A: 273

Q: And the “Population Apoptotic (%)” value [8]?
A: 80%

Q: What about the “Population Fragmented Nuclei (%)” value [8] of the same compound?
A: 13%

Q: And the “Population Healthy Nuclei (%)” value [8]?
A: 77%

Q: What about the “Population Hoechst High Intensity Objects (%)” value [8] of the same compound?
A: 0%

Q: And the “Population Mitotic Cells (%)” value [8]?
A: 20%

Q: What about the “Population Normal (%)” value [8] of the same compound?
A: 100%

Q: And the “Population Pyknosed Nuclei (%)” value [8]?
A: 8%

Q: What about the “Population Tubulin-Different-Phenotype (%)” value [8] of the same compound?
A: 5%

Q: What about the “Total Cell Count” value [8] of the same compound?
A: 115

Q: And the “Population Apoptotic (%)” value [9]?
A: 89%

Q: And the “Population Fragmented Nuclei (%)” value [9]?
A: 17%

Q: What about the “Population Healthy Nuclei (%)” value [9] of the same compound?
A: 70%

Q: And the “Population Hoechst High Intensity Objects (%)” value [9]?
A: 2%

Q: What about the “Population Membrane Permeable-Phenotype (%)” value [9] of the same compound?
A: 2%

Q: What about the “Population Mitochondria Different-Phenotype (%)” value [9] of the same compound?
A: 1%

Q: And the “Population Mitotic Cells (%)” value [9]?
A: 10%

Q: What about the “Population Normal (%)” value [9] of the same compound?
A: 97%

Q: And the “Population Pyknosed Nuclei (%)” value [9]?
A: 11%

Q: And the “Population Tubulin-Different-Phenotype (%)” value [9]?
A: 0%

Q: What about the “Total Cell Count” value [9] of the same compound?
A: 333

Q: And the “Population Apoptotic (%)” value [10]?
A: 93%

Q: And the “Population Healthy Nuclei (%)” value [10]?
A: 72%

Q: And the “Population Membrane Permeable-Phenotype (%)” value [10]?
A: 0%

Q: And the “Population Mitotic Cells (%)” value [10]?
A: 6%

Q: And the “Population Pyknosed Nuclei (%)” value [10]?
A: 10%

Q: What about the “Total Cell Count” value [10] of the same compound?
A: 151

Q: What about the “Population Apoptotic (%)” value [11] of the same compound?
A: 87%

Q: What about the “Population Fragmented Nuclei (%)” value [11] of the same compound?
A: 21%

Q: What about the “Population Healthy Nuclei (%)” value [11] of the same compound?
A: 68%

Q: What about the “Population Hoechst High Intensity Objects (%)” value [11] of the same compound?
A: 3%

Q: And the “Population Membrane Permeable-Phenotype (%)” value [11]?
A: 4%

Q: What about the “Population Mitochondria Different-Phenotype (%)” value [11] of the same compound?
A: 2%

Q: And the “Population Mitotic Cells (%)” value [11]?
A: 12%

Q: What about the “Population Normal (%)” value [11] of the same compound?
A: 96%

Q: And the “Population Pyknosed Nuclei (%)” value [11]?
A: 10%

Q: And the “Population Tubulin-Different-Phenotype (%)” value [11]?
A: 3%

Q: What about the “Total Cell Count” value [11] of the same compound?
A: 388

Q: And the “Population Apoptotic (%)” value [12]?
A: 81%

Q: And the “Population Fragmented Nuclei (%)” value [12]?
A: 13%

Q: What about the “Population Healthy Nuclei (%)” value [12] of the same compound?
A: 79%

Q: What about the “Population Hoechst High Intensity Objects (%)” value [12] of the same compound?
A: 0%

Q: And the “Population Membrane Permeable-Phenotype (%)” value [12]?
A: 2%

Q: What about the “Population Mitochondria Different-Phenotype (%)” value [12] of the same compound?
A: 0%

Q: What about the “Population Mitotic Cells (%)” value [12] of the same compound?
A: 18%

Q: What about the “Population Normal (%)” value [12] of the same compound?
A: 100%

Q: What about the “Population Pyknosed Nuclei (%)” value [12] of the same compound?
A: 6%

Q: And the “Population Tubulin-Different-Phenotype (%)” value [12]?
A: 2%

Q: What about the “Total Cell Count” value [12] of the same compound?
A: 174
